# Results as given in ChEMBL document CHEMBL3526119, “Effect of the CYP2C8 genotype on the pharmacokinetics and pharmacodynamics of repaglinide” (Drug Metab Dispos, 2011).
# Legend:
# Assay type in all cases: ADME, organism-based
# Homo sapiens [1] = experiment: Mean change in blood glucose concentration in healthy white human plasma SLCO1B1 521TT/CYP2C8*3/*3 combined genotype at 2 mg, po; details: in vivo
# Outline: (§1)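 Single 2 mg oral dose in healthy Caucasian volunteers genotyped for CYP2C8*3, with SLCO1B1 521T>C also typed. […] Mean change is the average difference between values up to 6 h post-dose and baseline. Fasting lasted to 6 h. Mean with 95% CI or SD by genotype group.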
# Homo sapiens [2] = experiment: Mean change in blood glucose concentration in healthy white human plasma SLCO1B1 521TC/CYP2C8*1/*1 combined genotype at 2 mg, po; details: in vivo
# Outline: (§2)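 Venous blood glucose was read at each blood sampling time after a single oral 2 mg dose, with fasting up to 6 h. […] Maximal change is the largest change from baseline. Mean change is the average difference between values up to 6 h post-dose and baseline.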
# Homo sapiens [3] = experiment: Mean change in insulin concentration in healthy white human plasma with CYP2C8*1/*1 genotype at 2 mg, po up to 6 hrs; details: in vivo
# Outline: (§3)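 Healthy Caucasians got a single 2 mg oral dose and were genotyped for CYP2C8*3 and SLCO1B1 521T>C. Plasma insulin was sampled from pre-dose to 6 h and measured by solid-phase enzyme-labelled chemiluminescent immunometric assay (calibration 2–300 mU/l). Mean change is the average of post-dose values minus baseline up to 6 h, summarised per genotype group.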
# [4] = Oral clearance in healthy white human with CYP2C8*3/*3 genotype at 2 mg, po; details: in vivo
# Outline: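 Repaglinide was assayed by LC-MS/MS with diclofenac internal standard (LLOQ 0.098 µg/L). Noncompartmental analysis gave AUC by linear/log-linear trapezoidal rule extrapolated to infinity. Weight-adjusted oral clearance = dose/(AUC × body weight).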
# Homo sapiens [5] = experiment: Mean change in blood glucose concentration in healthy white human plasma with CYP2C8*1/*1 genotype at 2 mg, po up to 6 hrs; details: in vivo; outline: as §1
# [6] = Terminal half life in healthy white human with CYP2C8*3/*3 genotype at 2 mg, po; details: in vivo, read-out: beta t1/2 (converted)
# Outline: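 Single oral 2 mg dose; plasma sampled pre-dose and from 0:15 to 24 h post-dose (15 samples). Repaglinide measured by LC-MS/MS with diclofenac internal standard; calibration 0.098–79.139 µg/L. Noncompartmental analysis; AUC by linear/log-linear trapezoidal rule extrapolated to infinity. Reported as mean with 95% CI for all subjects and for each CYP2C8*3 genotype group.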
# Homo sapiens [7] = experiment: Maximal change in insulin concentration in healthy white human plasma with CYP2C8*1/*1 genotype at 2 mg, po up to 6 hrs; details: in vivo
# Outline: (§4)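 Plasma insulin was sampled up to 6 h after a single oral 2 mg dose, with subjects fasting. It was measured by solid-phase enzyme-labelled chemiluminescent immunometric assay, calibration range 2–300 mU/l. Maximal change is the largest change from the baseline concentration within 6 h.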
# [8] = AUC (0 to infinity) in healthy white human with CYP2C8*3/*3 genotype at 2 mg, po; design: dose 2 mg, route oral, time infinity; details: plasma
# Outline: (§5)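 Healthy Caucasians genotyped for CYP2C8*3 and SLCO1B1 521T>C were given a single oral 2 mg dose of repaglinide, and alcohol, caffeine and grapefruit were withheld. Plasma was sampled before dosing and at 15 times from 0.25 to 24 h. Drug was measured by LC-MS/MS against diclofenac internal standard, linear 0.098–79.139 µg/L. Noncompartmental analysis: Cmax taken as observed; AUC by linear/log-linear trapezoidal rule extrapolated to infinity.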
# Homo sapiens [9] = experiment: Mean change in insulin concentration in healthy white human plasma at 2 mg, po up to 6 hrs; details: in vivo; outline: as §3
# [10] = AUC (0 to infinity) in healthy white human with SLCO1B1 521TT/CYP2C8*1/*1 combined genotype at 2 mg, po; design: dose 2 mg, route oral, time infinity; details: plasma; outline: as §5
# Homo sapiens [11] = species: Homo sapiens; experiment: Maximal change in blood glucose concentration in healthy human plasma with SLCO1B1 521TC genotype at 0.5 mg
# Homo sapiens [12] = experiment: Maximal change in insulin concentration in healthy white human plasma with CYP2C8*3/*3 genotype at 2 mg, po up to 6 hrs; details: in vivo; outline: as §4
# Homo sapiens [13] = experiment: Mean change in insulin concentration in healthy white human plasma with SLCO1B1 521TT/CYP2C8*1/*3 combined genotype at 2 mg, po; details: in vivo; outline: as §3
# Homo sapiens [14] = experiment: Mean change in blood glucose concentration in healthy white human plasma at 2 mg, po up to 6 hrs; details: in vivo; outline: as §1
# Homo sapiens [15] = experiment: Maximal change in blood glucose concentration in healthy white human plasma with CYP2C8*1/*1 genotype at 2 mg, po up to 6 hrs; details: in vivo; outline: as §2
# Homo sapiens [16] = species: Homo sapiens; experiment: Maximal change in blood glucose concentration in healthy human plasma with SLCO1B1 521CC genotype at 0.5 mg
# Homo sapiens [17] = experiment: Maximal change in blood glucose concentration in healthy white human plasma with CYP2C8*1/*3 genotype at 2 mg, po up to 6 hrs; details: in vivo; outline: as §2
# [18] = AUC (0 to infinity) in healthy white human with CYP2C8*1/*3 genotype at 2 mg, po; design: dose 2 mg, time infinity, route oral; details: plasma; outline: as §5
# [19] = AUC (0 to infinity) in healthy white human with SLCO1B1 521TT/CYP2C8*3/*3 combined genotype at 2 mg, po; design: dose 2 mg, time infinity, route oral; details: plasma; outline: as §5
# [20] = Tmax in healthy white human with CYP2C8*1/*3 genotype at 2 mg, po; details: in vivo
# Homo sapiens [21] = experiment: Mean change in blood glucose concentration in healthy white human plasma SLCO1B1 521CC/CYP2C8*3/*3 combined genotype at 2 mg, po; details: in vivo; outline: as §2
# [22] = Cmax in healthy white human with SLCO1B1 521TC/CYP2C8*1/*1 combined genotype at 2 mg, po; design: dose 2 mg, route oral; details: in vivo; outline: as §5
# [23] = AUC (0 to infinity) in healthy white human with SLCO1B1 521TT/CYP2C8*1/*3 combined genotype at 2 mg, po; design: dose 2 mg, route oral, time infinity; details: plasma; outline: as §5
# Homo sapiens [24] = experiment: Mean change in insulin concentration in healthy white human plasma with SLCO1B1 521CC/CYP2C8*3/*3 combined genotype at 2 mg, po; details: in vivo; outline: as §3
# Homo sapiens [25] = species: Homo sapiens; experiment: Maximal change in blood glucose concentration in healthy human plasma with SLCO1B1 521TT genotype at 0.5 mg
# [26] = Cmax in healthy white human with SLCO1B1 521TT/CYP2C8*3/*3 combined genotype at 2 mg, po; design: dose 2 mg, route oral; details: in vivo; outline: as §5
# [27] = Tmax in healthy white human with CYP2C8*3/*3 genotype at 2 mg, po; details: in vivo
# Homo sapiens [28] = experiment: Maximal change in blood glucose concentration in healthy white human plasma with CYP2C8*3/*3 genotype at 2 mg, po up to 6 hrs; details: in vivo; outline: as §2
# Homo sapiens [29] = experiment: Mean change in insulin concentration in healthy white human plasma with SLCO1B1 521TC/CYP2C8*3/*3 combined genotype at 2 mg, po; details: in vivo; outline: as §3
# Homo sapiens [30] = experiment: Mean change in blood glucose concentration in healthy white human plasma SLCO1B1 521TC/CYP2C8*3/*3 combined genotype at 2 mg, po; details: in vivo; outline: as §1
# Homo sapiens [31] = experiment: Mean change in insulin concentration in healthy white human plasma with SLCO1B1 521TT/CYP2C8*3/*3 combined genotype at 2 mg, po; details: in vivo; outline: as §3
# [32] = Cmax in healthy white human with SLCO1B1 521TC/CYP2C8*3/*3 combined genotype at 2 mg, po; design: dose 2 mg, route oral; details: in vivo; outline: as §5
# Homo sapiens [33] = experiment: Mean change in insulin concentration in healthy white human plasma with SLCO1B1 521TC/CYP2C8*1/*1 combined genotype at 2 mg, po; details: in vivo; outline: as §3
smiles,measurement,setting,value
CCOc1cc(CC(=O)N[C@@H](CC(C)C)c2ccccc2N2CCCCC2)ccc1C(=O)O [REPAGLINIDE],Activity,Homo sapiens [1],-0.1 mM
same,Activity,Homo sapiens [2],-0.5 mM
same,Activity,Homo sapiens [3],6.7 mU/L
same,CL/F,[4],8 mL/min/kg
same,Activity,Homo sapiens [5],-0.42 mM
same,half-life,[6],78 min
same,Activity,Homo sapiens [7],23.9 mU/L
same,AUC(0-inf),[8],72.4 ng·h/mL
same,Activity,Homo sapiens [9],5.5 mU/L
same,AUC(0-inf),[10],92.3 ng·h/mL
same,Activity,Homo sapiens [11],1.9 mM
same,Activity,Homo sapiens [12],8.3 mU/L
same,Activity,Homo sapiens [13],5.6 mU/l
same,Activity,Homo sapiens [14],-0.53 mM
same,Activity,Homo sapiens [15],-1.62 mM
same,Activity,Homo sapiens [16],2.3 mM
same,Activity,Homo sapiens [17],-1.83 mM
same,AUC(0-inf),[18],97.2 ng·h/mL
same,AUC(0-inf),[19],116 ng·h/mL
same,Tmax,[20],48 min
same,Activity,Homo sapiens [21],-0.8 mM
same,Cmax,[22],83.7 ng/mL
same,AUC(0-inf),[23],117 ng·h/mL
same,Activity,Homo sapiens [24],6.1 mU/l
same,Activity,Homo sapiens [25],1.9 mM
same,Cmax,[26],36.6 ng/mL
same,Tmax,[27],54 min
same,Activity,Homo sapiens [28],-1.48 mM
same,Activity,Homo sapiens [29],1.5 mU/l
same,Activity,Homo sapiens [30],-0.2 mM
same,Activity,Homo sapiens [31],1 mU/l
same,Cmax,[32],15.3 ng/mL
same,Activity,Homo sapiens [33],5.7 mU/l
